Assay results published in publication PMC11328607 (Journal of Enzyme Inhibition and Medicinal Chemistry, 2024).
“And” between values parts separate entries of the source, which are not always exact repeats. Identical values can stand only once. Like-named read-outs stand apart in the source and are kept apart here.

Columns and labels:
A549 cells = assay: Combination studies with cisplatin; format: cell-based, human
[1] = system: normal human lung fibroblasts (Wi-38); assay: MTT cytotoxicity assay on normal lung fibroblasts; format: cell-based; conditions: for IC50: read-out: Wi-38 IC50
MMP-9 = MMP-9 (Homo sapiens, UniProt P14780); assay: In vitro MMP-9 inhibition assay; format: biochemical
Method in brief: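 Commercial MMP-9 inhibitor assay kit, run per the manufacturer's instructions. Test compounds were assayed at 0.5 µM alongside the broad-spectrum hydroxamate MMP inhibitor NNGH as reference. For selectivity, MMP-2 inhibition was measured with a colorimetric MMP-2 inhibitor screening kit at the same 0.5 µM, also per the manufacturer's instructions.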

[2] = molecular target: CaV3.2 (T-type) calcium channels (Homo sapiens, UniProt O95180); assay: Whole cell patch-clamp T-type calcium channel block; format: cell-based; conditions: HEK-tsA201, read-out: Block of CaV3.2 (T-type) currents, percentage of inhibition, 10 μM; HEK tsA-201 cells; n = 3
Method in brief: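 Human embryonic kidney tsA-201 (293T) cells transiently transfected to express CaV3.2 T-type channels, then recorded by whole-cell patch clamp. Each test compound applied at 10 µM and block of T-type calcium current measured.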

[3] = DPPH radical scavenging assay; conditions: n = 3; for DPPH radical scavenging %: 12 h, dark
Method in brief: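 Test compound dissolved in 1:1 water:DMSO (v/v), then mixed with an equal volume of 0.6 mM DPPH in absolute ethanol, giving final 500, 250, 125, 100, 62.5 and 31.25 µg/mL. Kept 12 h at room temperature in complete darkness. Absorbance read at 517 nm. Inhibition % taken from control (A0) versus compound (A1) absorbance, IC50 then calculated. Mean ± SD, n = 3.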

human NSCLC A549 cells = assay: MTT cytotoxicity assay on NSCLC cells; format: cell-based; conditions: for fold more potent than cisplatin: A549 IC50 relative to cisplatin; for IC50: Mean ± SD, n = 3; for SI (ratio of IC50 for healthy and cancer cells): Wi-38 IC50 / A549 IC50
Method in brief: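 Human A549 and Wi-38 fibroblasts (ATCC) grown in DMEM with 10% FBS at 37 °C, 5% CO2. Wi-38 seeded at 5 x10^3 cells/well and given 24 h to attach; A549 run by the same MTT method. […] MTT 5 mg/ml added for 3 h at 37 °C, formazan dissolved in DMSO, A570 read. IC50 derived; SI = Wi-38 IC50/A549 IC50. Mean ± SD, n = 3.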

[4] = Homo sapiens, A549, 72 h, read-out: A549 IC50, MTT, 72 h

CaV3.2 (T-type) calcium channels, sequence (O95180 whole entry): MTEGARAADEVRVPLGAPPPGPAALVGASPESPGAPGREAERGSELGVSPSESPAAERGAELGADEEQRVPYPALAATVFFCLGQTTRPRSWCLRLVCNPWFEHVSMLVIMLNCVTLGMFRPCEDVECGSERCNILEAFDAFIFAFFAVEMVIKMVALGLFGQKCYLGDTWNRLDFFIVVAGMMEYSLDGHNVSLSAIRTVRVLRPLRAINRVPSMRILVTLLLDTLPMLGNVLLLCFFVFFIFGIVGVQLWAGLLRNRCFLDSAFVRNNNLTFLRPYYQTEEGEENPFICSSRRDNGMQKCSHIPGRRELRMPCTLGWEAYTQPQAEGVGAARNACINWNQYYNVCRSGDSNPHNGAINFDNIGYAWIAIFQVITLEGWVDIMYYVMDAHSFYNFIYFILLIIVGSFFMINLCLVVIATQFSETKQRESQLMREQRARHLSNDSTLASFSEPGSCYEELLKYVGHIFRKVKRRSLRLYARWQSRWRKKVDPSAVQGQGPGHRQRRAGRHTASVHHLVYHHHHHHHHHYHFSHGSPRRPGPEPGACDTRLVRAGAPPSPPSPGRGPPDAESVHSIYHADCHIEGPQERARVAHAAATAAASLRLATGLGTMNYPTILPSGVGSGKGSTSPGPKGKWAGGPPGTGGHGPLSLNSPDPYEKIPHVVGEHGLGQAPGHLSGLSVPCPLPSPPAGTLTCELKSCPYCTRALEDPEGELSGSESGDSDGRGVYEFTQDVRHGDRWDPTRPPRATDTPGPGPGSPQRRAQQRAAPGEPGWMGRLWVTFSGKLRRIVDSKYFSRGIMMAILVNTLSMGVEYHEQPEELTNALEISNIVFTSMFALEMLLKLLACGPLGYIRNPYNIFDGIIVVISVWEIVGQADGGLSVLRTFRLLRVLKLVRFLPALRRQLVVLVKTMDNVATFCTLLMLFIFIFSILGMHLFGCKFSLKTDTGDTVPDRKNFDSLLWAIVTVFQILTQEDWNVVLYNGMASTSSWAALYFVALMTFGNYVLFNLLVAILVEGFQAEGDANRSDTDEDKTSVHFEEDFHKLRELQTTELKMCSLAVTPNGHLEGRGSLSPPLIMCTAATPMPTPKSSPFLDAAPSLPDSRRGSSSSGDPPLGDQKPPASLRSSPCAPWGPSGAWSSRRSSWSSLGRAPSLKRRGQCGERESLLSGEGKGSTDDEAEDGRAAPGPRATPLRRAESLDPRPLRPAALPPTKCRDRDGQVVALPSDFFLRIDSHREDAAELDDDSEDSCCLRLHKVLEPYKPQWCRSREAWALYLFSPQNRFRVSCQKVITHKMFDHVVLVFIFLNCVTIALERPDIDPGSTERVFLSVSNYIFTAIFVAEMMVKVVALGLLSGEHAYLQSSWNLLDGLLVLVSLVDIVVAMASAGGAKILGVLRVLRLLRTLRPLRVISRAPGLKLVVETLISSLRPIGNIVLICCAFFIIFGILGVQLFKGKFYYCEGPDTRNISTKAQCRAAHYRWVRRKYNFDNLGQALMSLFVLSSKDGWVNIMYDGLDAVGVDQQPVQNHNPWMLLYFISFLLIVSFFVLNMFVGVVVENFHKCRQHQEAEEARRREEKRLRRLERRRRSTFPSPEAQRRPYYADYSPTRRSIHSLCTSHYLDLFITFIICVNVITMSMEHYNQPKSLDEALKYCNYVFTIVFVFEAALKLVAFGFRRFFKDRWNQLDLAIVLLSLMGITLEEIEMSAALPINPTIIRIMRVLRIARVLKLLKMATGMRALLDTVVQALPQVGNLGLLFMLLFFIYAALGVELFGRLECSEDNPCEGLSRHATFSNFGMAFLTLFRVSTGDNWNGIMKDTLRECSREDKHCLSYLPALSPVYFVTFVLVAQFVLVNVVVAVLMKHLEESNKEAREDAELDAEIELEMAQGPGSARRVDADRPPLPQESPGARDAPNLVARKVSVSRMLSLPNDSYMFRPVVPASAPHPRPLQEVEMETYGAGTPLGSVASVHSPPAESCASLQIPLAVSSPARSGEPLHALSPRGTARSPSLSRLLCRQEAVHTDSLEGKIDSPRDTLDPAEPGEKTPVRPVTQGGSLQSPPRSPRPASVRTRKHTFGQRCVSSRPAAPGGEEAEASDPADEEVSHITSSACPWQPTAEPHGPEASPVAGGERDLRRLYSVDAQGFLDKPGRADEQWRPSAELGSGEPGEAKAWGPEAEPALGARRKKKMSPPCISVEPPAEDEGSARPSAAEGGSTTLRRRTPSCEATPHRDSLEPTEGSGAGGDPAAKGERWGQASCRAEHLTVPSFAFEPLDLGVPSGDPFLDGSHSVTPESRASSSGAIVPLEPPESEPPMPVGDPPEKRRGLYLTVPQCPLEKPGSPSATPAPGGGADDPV
MMP-9, sequence (P14780 94-707): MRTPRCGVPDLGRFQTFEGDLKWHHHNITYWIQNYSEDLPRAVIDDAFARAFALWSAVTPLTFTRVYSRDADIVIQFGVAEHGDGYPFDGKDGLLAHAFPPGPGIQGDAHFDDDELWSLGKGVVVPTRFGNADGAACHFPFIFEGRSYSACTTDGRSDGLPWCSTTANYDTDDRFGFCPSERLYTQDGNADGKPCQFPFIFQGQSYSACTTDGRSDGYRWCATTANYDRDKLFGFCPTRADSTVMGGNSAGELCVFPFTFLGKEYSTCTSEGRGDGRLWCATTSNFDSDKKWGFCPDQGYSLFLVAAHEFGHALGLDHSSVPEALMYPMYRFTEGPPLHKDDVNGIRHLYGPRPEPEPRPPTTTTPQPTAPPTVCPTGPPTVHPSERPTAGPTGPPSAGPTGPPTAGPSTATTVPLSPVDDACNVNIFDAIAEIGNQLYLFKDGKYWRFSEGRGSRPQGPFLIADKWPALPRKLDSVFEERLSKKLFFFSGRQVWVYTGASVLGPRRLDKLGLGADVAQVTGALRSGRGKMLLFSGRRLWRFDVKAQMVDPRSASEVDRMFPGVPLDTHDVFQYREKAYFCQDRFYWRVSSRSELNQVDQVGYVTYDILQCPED

Row | inhibition at 10 µM [2] | SMILES | IC50 ([1]; Homo sapiens, WI-38, 72 h) | Wi-38 EC100 (effective safe concentration at 100% cell viability) ([1]; MTT, 72 h, Mean ± SD, n = 3) | IC50 (human NSCLC A549 cells; [4]) | other results
1 | ~60% | O=C(Cn1cc(C=CC(=O)c2ccc(F)cc2)nn1)Nc1nc(-c2ccccc2)cs1 [Compound 6d, 2-{4-[3–(4-Fluorophenyl)-3-oxoprop-1-en-1-yl]-1H-1,2,3-triazol-1-yl}-N-(4-phenylthiazol-2-yl)acetamide] | 255 ± 3 nM | 138 ± 9 nM | 21 ± 1 nM | lowering of combination IC50 compared to cisplatin as single agent (A549 cells; 6d combined with cisplatin): > 72.3% and > 72.32%; dose reduction index (DRI) for cisplatin (A549 cells; 6d with cisplatin at IC50 doses): 6.89 folds; combination index (CI) (A549 cells; 6d with cisplatin, CI < 1 synergistic): 0.69 ± 0.05 and 0.69; IC50 (MMP-9): 90 ± 10 nM; selectivity to MMP-9 over MMP-2 (SI) (MMP-9; MMP-9 over MMP-2, 0.5 μM): 2.4; inhibition at 0.5 µM (MMP-9; read-out: MMP-9 % Inhibition (0.5 μM)): 96.2 ± 0.6%; fold more active than NNGH (MMP-9 IC50) (MMP-9; relative to NNGH): ~4 fold; DPPH radical scavenging % ([3]; 250 µg/mL): 70.9 ± 6.6%; DPPH radical scavenging % ([3]; 500 µg/mL): 85.4 ± 7.9%; DPPH radical scavenging IC50 ([3]; Mean ± SD): 146.9 ± 22.54 µg/mL; fold more potent than cisplatin (human NSCLC A549 cells): 27 fold
2 | – | CC(=O)C=Cc1cn(CC(=O)Nc2nc(-c3ccccc3)cs2)nn1 [Compound 6a, 2-[4–(3-Oxobut-1-en-1-yl)-1H-1,2,3-triazol-1-yl]-N-(4-phenylthiazol-2-yl)acetamide] | 1920 ± 212 nM | 460 nM and 460 ± 110 nM | 82 ± 5 nM | –
3 | 20% | O=Cc1cn(CC(=O)Nc2nc(-c3ccccc3)cs2)nn1 [Compound 5, 2–(4-Formyl-1H-1,2,3-triazol-1-yl)-N-(4-phenylthiazol-2-yl)acetamide] | 243 ± 14 nM | 78 ± 4 nM | 112 nM | –
4 | – | O=C(C=Cc1cn(CC(=O)Nc2nc(-c3ccccc3)cs2)nn1)C=Cc1cn(CC(=O)Nc2nc(-c3ccccc3)cs2)nn1 [Compound 8, 2,2’-[(3-Oxopenta-1,4-diene-1,5-diyl)bis(1H-1,2,3-triazole-4,1-diyl)]bis(N-(4-phenylthiazol-2-yl)acetamide)] | 108 ± 3 nM | 38 ± 2 nM | 116 ± 1 nM | –
5 | – | Cc1ccc(C2=NNC(c3cn(CC(=O)Nc4nc(-c5ccccc5)cs4)nn3)C2)cc1 (stereo not shown) [Compound 7c, 2-{4-[3-(p-tolyl)-4,5-dihydro-1H-pyrazol-5-yl]-1H-1,2,3-triazol-1-yl}-N-(4-phenylthiazol-2-yl)acetamide] | 230 ± 5 nM | 51 ± 7 nM | 200 ± 6 nM | SI (ratio of IC50 for healthy and cancer cells) (human NSCLC A549 cells): 1.15
6 | – | O=C(Cn1cc(C2CC(c3ccc(F)cc3)=NN2)nn1)Nc1nc(-c2ccccc2)cs1 (stereo not shown) [Compound 7d, 2-{4-[3–(4-Fluorophenyl)-4,5-dihydro-1H-pyrazol-5-yl]-1H-1,2,3-triazol-1-yl}-N-(4-phenylthiazol-2-yl)acetamide] | 1300 ± 31 nM | 108 ± 15 nM | 425 ± 17 nM | SI (ratio of IC50 for healthy and cancer cells) (human NSCLC A549 cells): 3.05
7 | ~60% | O=C(Cn1cc(CO)nn1)Nc1nc(-c2ccccc2)cs1 [Compound 4, 2-[4-(Hydroxymethyl)-1H-1,2,3-triazol-1-yl]-N-(4-phenylthiazol-2-yl)acetamide] | 249 ± 2 nM | 58 ± 4 nM | 268 ± 2 nM | –
8 | – | [N-]=[N+]=NCC(=O)Nc1nc(-c2ccccc2)cs1 [Compound 3, 2-Azido-N-(4-phenylthiazol-2-yl)acetamide] | 1728 ± 3 nM | 429 nM and 429 ± 32 nM | 74.4 nM | fold more potent than cisplatin (human NSCLC A549 cells): ~8 fold; IC50 (human NSCLC A549 cells; read-out: A549 IC50, MTT, 72 h): 74 ± 4 nM
9 | – | N.N.[Cl][Pt][Cl] [Cisplatin, reference compound] | – | – | – | IC50 ([1]; MTT, 72 h, Mean ± SD, n = 3): 1330 ± 82 nM; IC50 (human NSCLC A549 cells; read-out: A549 IC50, MTT, 72 h): 586 ± 30 nM
10 | – | COc1ccc(S(=O)(=O)N(CC(=O)NO)CC(C)C)cc1 [NNGH, reference compound] | – | – | – | MMP-9 % Inhibition (0.5 μM) (MMP-9; 0.5 μM, Mean ± SD, n = 2): 56.8 ± 0.8%; IC50 (MMP-9; read-out: MMP-9 IC50, Mean ± SD, n = 2): 350 ± 10 nM
